Experimental data: ChEMBL document CHEMBL1138564, “Microwave-induced synthesis and anti-microbial activities of 7,10,11,12-tetrahydrobenzo[c]acridin-8(9H)-one derivatives” (2009)
Converted amounts (≈) assume the structure as drawn. The source made the active and inactive calls. The rule behind the calls is not given here.

What was measured:
Aspergillus parasiticus [1] = assay: Antimicrobial activity against Aspergillus parasiticus NCIM 904 at 500 ug/disk after 72 hrs by disk diffusion method; assay type: functional; conditions: NCIM 904, 72 h, read-out: DIZ
Outline: (§1)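 Disc diffusion on Sabouraud's dextrose agar. 100 µl of fungal suspension at 10⁶ CFU/ml is spread on the plate. Discs carry test compounds at two loadings in DMSO; DMSO alone is the negative control. Clotrimazole disc is the positive reference. Plates are incubated at 27 °C for 72 h, and the zone of inhibition diameter is measured.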

Aspergillus flavus [2] = assay: Antimicrobial activity against Aspergillus flavus NCIM 902 at 1000 ug/disk after 72 hrs by disk diffusion method; assay type: functional; conditions: NCIM 902, 72 h, read-out: DIZ; outline: as §1
Penicillium chrysogenum [3] = assay: Antimicrobial activity against Penicillium chrysogenum NCIM 707 at 500 ug/disk after 72 hrs by disk diffusion method; assay type: functional; outline: as §1
Rhodotorula mucilaginosa [4] = assay: Antimicrobial activity against Rhodotorula rubra NCIM 3174 at 1000 ug/disk after 72 hrs by disk diffusion method; assay type: functional; conditions: NCIM 3174, 72 h, read-out: DIZ
Outline: (§2)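 Fungal disc diffusion. 100 µl of suspension at 10⁶ CFU/ml was spread on Sabouraud's dextrose agar. Discs carrying test compound in DMSO were applied, with a DMSO-only disc as negative control. Plates were incubated at 27 °C for 72 h, and the zone of inhibition diameter was measured.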

Trichoderma viride [5] = assay: Antimicrobial activity against Trichoderma viride NCIM 1195 at 1000 ug/disk after 72 hrs by disk diffusion method; assay type: functional; conditions: NCIM 1195, 72 h, read-out: DIZ; outline: as §2
[6] = test system: Rhodococcus corynebacterioides; assay: Antimicrobial activity against Corynebacterium rubrum NCIM 2252 at 1000 ug/disk after 24 hrs by disk diffusion method; assay type: functional; conditions: Rhodococcoides corynebacterioides
Outline: (§3)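 Disc diffusion on Mueller–Hinton agar. 100 µl of bacterial suspension at 10⁸ CFU/ml is spread on the plate. Discs carry test compounds at two loadings, dissolved in DMSO; DMSO alone serves as negative control. Ofloxacin disc is the positive reference. Plates are incubated at 37 °C for 24 h, and the inhibition zone diameter is measured.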

[7] = test system: Rhodococcus corynebacterioides; assay: Antimicrobial activity against Corynebacterium rubrum NCIM 2252 at 500 ug/disk after 24 hrs by disk diffusion method; assay type: functional; conditions: Rhodococcoides corynebacterioides; outline: as §3
Escherichia coli [8] = assay: Antimicrobial activity against Escherichia coli NCIM 2065 after 24 hrs by serial dilution method; assay type: functional; conditions: NCIM 2065, 24 h
Outline: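 Broth dilution MIC in nutrient broth, run only for organisms found sensitive in disc diffusion. Compounds are two-fold serially diluted in 1 ml sterile broth per tube, spanning 3.9 to 1000. Inoculated tubes are incubated at 37 °C for 24 h.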

Aspergillus flavus [9] = assay: Antimicrobial activity against Aspergillus flavus NCIM 902 after 72 hrs by serial dilution method; assay type: functional; conditions: NCIM 535, 72 h, in the assay text read “NCIM 535” for “NCIM 902”
Outline: (§4)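 MIC by broth dilution in Sabouraud's dextrose broth, only for fungi sensitive in disc diffusion. Two-fold serial dilutions of compounds are made in 1 ml broth per tube, range 3.9 to 1000. Inoculated tubes are incubated at 27 °C for 72 h.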

Escherichia coli [10] = assay: Antimicrobial activity against Escherichia coli NCIM 2065 at 1000 ug/disk after 24 hrs by disk diffusion method; assay type: functional; conditions: NCIM 2065, 24 h, read-out: DIZ; outline: as §3
Rhodotorula mucilaginosa [11] = assay: Antimicrobial activity against Rhodotorula rubra NCIM 3174 at 500 ug/disk after 72 hrs by disk diffusion method; assay type: functional; conditions: NCIM 3174, 72 h, read-out: DIZ; outline: as §2
Aspergillus parasiticus [12] = assay: Antimicrobial activity against Aspergillus parasiticus NCIM 904 after 72 hrs by serial dilution method; assay type: functional; conditions: NCIM 904, 72 h; outline: as §4
Staphylococcus [13] = assay: Antimicrobial activity against Staphylococcus albus NCIM 2178 at 1000 ug/disk after 24 hrs by disk diffusion method; assay type: functional
Outline: (§5)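 Disc diffusion. 100 µl of bacterial suspension at 10⁸ CFU/ml was spread on Mueller–Hinton agar. Discs loaded with test compound dissolved in DMSO were placed on the lawn, with a DMSO-only disc as negative control. Plates were incubated at 37 °C for 24 h, and the inhibition zone diameter was measured.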

Proteus vulgaris [14] = assay: Antimicrobial activity against Proteus vulgaris NCIM 2027 at 1000 ug/disk after 24 hrs by disk diffusion method; assay type: functional; outline: as §3
Aliivibrio fischeri [15] = assay: Antimicrobial activity against Vibrio fischeri NCIM 2154 at 1000 ug/disk after 24 hrs by disk diffusion method; assay type: functional; conditions: NCIM 2154, 24 h, read-out: DIZ; outline: as §5
Aliivibrio fischeri [16] = assay: Antimicrobial activity against Vibrio fischeri NCIM 2154 after 24 hrs by serial dilution method; assay type: functional; conditions: NCIM 2154, 24 h
Salmonella typhimurium [17] = assay: Antimicrobial activity against Salmonella Typhimurium NCIM 2501 at 1000 ug/disk after 24 hrs by disk diffusion method; assay type: functional, Salmonella enterica subsp. enterica serovar Typhimurium; conditions: Salmonella enterica, NCIM 2501, 24 h; read-out: DIZ; outline: as §5
Bacillus subtilis = assay: Antimicrobial activity against Bacillus subtilis NCIM 2063 at 500 ug/disk after 24 hrs by disk diffusion method; assay type: functional; conditions: NCIM 2063, 24 h, read-out: DIZ; outline: as §3
Escherichia coli [18] = assay: Antimicrobial activity against Escherichia coli NCIM 2065 at 500 ug/disk after 24 hrs by disk diffusion method; assay type: functional; conditions: NCIM 2065, 24 h, read-out: DIZ; outline: as §3
Lipomyces lipofer [19] = assay: Antimicrobial activity against Lipomyces lipofer NCIM 3252 at 500 ug/disk after 72 hrs by disk diffusion method; assay type: functional; outline: as §1
Salmonella typhimurium [20] = assay: Antimicrobial activity against Salmonella Typhimurium NCIM 2501 at 500 ug/disk after 24 hrs by disk diffusion method; assay type: functional, Salmonella enterica subsp. enterica serovar Typhimurium; conditions: Salmonella enterica, NCIM 2501, 24 h; read-out: DIZ; outline: as §5
Pseudomonas aeruginosa [21] = assay: Antimicrobial activity against Pseudomonas aeruginosa NCIM 2200 at 1000 ug/disk after 24 hrs by disk diffusion method; assay type: functional; outline: as §3
Staphylococcus [22] = assay: Antimicrobial activity against Staphylococcus albus NCIM 2178 at 500 ug/disk after 24 hrs by disk diffusion method; assay type: functional; outline: as §5
Aspergillus flavus [23] = assay: Antimicrobial activity against Aspergillus flavus NCIM 902 at 500 ug/disk after 72 hrs by disk diffusion method; assay type: functional; conditions: NCIM 902, 72 h, read-out: DIZ; outline: as §1
Penicillium chrysogenum [24] = assay: Antimicrobial activity against Penicillium chrysogenum NCIM 707 at 1000 ug/disk after 72 hrs by disk diffusion method; assay type: functional; outline: as §1
Trichoderma viride [25] = assay: Antimicrobial activity against Trichoderma viride NCIM 1195 at 500 ug/disk after 72 hrs by disk diffusion method; assay type: functional; conditions: NCIM 1195, 72 h, read-out: DIZ; outline: as §2
Lipomyces lipofer [26] = assay: Antimicrobial activity against Lipomyces lipofer NCIM 3252 at 1000 ug/disk after 72 hrs by disk diffusion method; assay type: functional; outline: as §1
Proteus vulgaris [27] = assay: Antimicrobial activity against Proteus vulgaris NCIM 2027 at 500 ug/disk after 24 hrs by disk diffusion method; assay type: functional; outline: as §3
Klebsiella aerogenes = assay: Antimicrobial activity against Klebsiella aerogenes NCIM 2239 at 500 ug/disk after 24 hrs by disk diffusion method; assay type: functional; outline: as §3
Aliivibrio fischeri [28] = assay: Antimicrobial activity against Vibrio fischeri NCIM 2154 at 500 ug/disk after 24 hrs by disk diffusion method; assay type: functional; outline: as §5
Pseudomonas aeruginosa [29] = assay: Antimicrobial activity against Pseudomonas aeruginosa NCIM 2200 at 500 ug/disk after 24 hrs by disk diffusion method; assay type: functional; outline: as §5
Aspergillus fumigatus = assay: Antimicrobial activity against Aspergillus fumigatus NCIM 902 at 500 ug/disk after 72 hrs by disk diffusion method; assay type: functional; outline: as §1
Bacillus cereus = assay: Antimicrobial activity against Bacillus cereus NCIM 2155 at 1000 ug/disk after 24 hrs by disk diffusion method; assay type: functional; conditions: NCIM 2155, 24 h, read-out: DIZ; outline: as §3

| Structure (SMILES) | zone of inhibition at 500 µg/disc (Aspergillus parasiticus [1]) | zone of inhibition at 1000 µg/disc (Aspergillus flavus [2]) | diameter of the inhibition zone (DIZ) (Penicillium chrysogenum [3]) | zone of inhibition at 1000 µg/disc (Rhodotorula mucilaginosa [4]) | zone of inhibition at 1000 µg/disc (Trichoderma viride [5]) | diameter of the inhibition zone (DIZ) [6] | diameter of the inhibition zone (DIZ) [7] | MIC (Escherichia coli [8]) | MIC (Aspergillus flavus [9]) | zone of inhibition at 1000 µg/disc (Escherichia coli [10]) | zone of inhibition at 500 µg/disc (Rhodotorula mucilaginosa [11]) | MIC (Aspergillus parasiticus [12]) | diameter of the inhibition zone (DIZ) (Staphylococcus [13]) | diameter of the inhibition zone (DIZ) (Proteus vulgaris [14]) | zone of inhibition at 1000 µg/disc (Aliivibrio fischeri [15]) | MIC (Aliivibrio fischeri [16]) | zone of inhibition at 1000 µg/disc (Salmonella typhimurium [17]) | zone of inhibition at 500 µg/disc (Bacillus subtilis) | zone of inhibition at 500 µg/disc (Escherichia coli [18]) | zone of inhibition at 500 µg/disc (Salmonella typhimurium [20]) | other results |
| --- | --- | --- | --- | --- | --- | --- | --- | --- | --- | --- | --- | --- | --- | --- | --- | --- | --- | --- | --- | --- | --- |
| CC1(C)CC(=O)C2=C(C1)Nc1c(ccc3ccccc13)C2c1ccccc1 (stereo unspecified) | 7 mm | 10 mm | inactive | 12 mm | 12 mm | inactive | inactive | 62.5 µg/mL (≈ 177 µM) | 62.5 µg/mL (≈ 177 µM) | 10 mm | 10 mm | 62.5 µg/mL (≈ 177 µM) | inactive | inactive | 8 mm | 125 µg/mL (≈ 354 µM) | 10 mm | 8 mm | 7 mm | 9 mm | diameter of the inhibition zone (DIZ) (Lipomyces lipofer [19]): inactive; diameter of the inhibition zone (DIZ) (Pseudomonas aeruginosa [21]): inactive; diameter of the inhibition zone (DIZ) (Staphylococcus [22]): inactive; zone of inhibition at 500 µg/disc (Aspergillus flavus [23]): 9 mm; diameter of the inhibition zone (DIZ) (Penicillium chrysogenum [24]): inactive; zone of inhibition at 500 µg/disc (Trichoderma viride [25]): 9 mm; diameter of the inhibition zone (DIZ) (Lipomyces lipofer [26]): inactive; diameter of the inhibition zone (DIZ) (Proteus vulgaris [27]): inactive; diameter of the inhibition zone (DIZ) (Klebsiella aerogenes): inactive; diameter of the inhibition zone (DIZ) (Aliivibrio fischeri [28]): inactive; diameter of the inhibition zone (DIZ) (Pseudomonas aeruginosa [29]): inactive; diameter of the inhibition zone (DIZ) (Aspergillus fumigatus): inactive; zone of inhibition at 1000 µg/disc (Bacillus cereus): 12 mm |
| CC1(C)CC(=O)C2=C(C1)Nc1c(ccc3ccccc13)C2c1ccccc1Cl (stereo unspecified) | 8 mm | 10 mm | inactive | 13 mm | 8 mm | inactive | inactive | 125 µg/mL (≈ 322 µM) | 62.5 µg/mL (≈ 161 µM) | 8 mm | 10 mm | 62.5 µg/mL (≈ 161 µM) | inactive | inactive | 9 mm | 62.5 µg/mL (≈ 161 µM) | 13 mm | 7 mm | 7 mm | 10 mm | zone of inhibition at 500 µg/disc (Lipomyces lipofer [19]; NCIM 3252, 72 h, read-out: DIZ): 7 mm; diameter of the inhibition zone (DIZ) (Pseudomonas aeruginosa [21]): inactive; diameter of the inhibition zone (DIZ) (Staphylococcus [22]): inactive; zone of inhibition at 500 µg/disc (Aspergillus flavus [23]): 8 mm; diameter of the inhibition zone (DIZ) (Penicillium chrysogenum [24]): inactive; zone of inhibition at 500 µg/disc (Trichoderma viride [25]): 7 mm; zone of inhibition at 1000 µg/disc (Lipomyces lipofer [26]; NCIM 3252, 72 h, read-out: DIZ): 10 mm; diameter of the inhibition zone (DIZ) (Proteus vulgaris [27]): inactive; diameter of the inhibition zone (DIZ) (Klebsiella aerogenes): inactive; zone of inhibition at 500 µg/disc (Aliivibrio fischeri [28]; NCIM 2154, 24 h, read-out: DIZ): 7 mm; diameter of the inhibition zone (DIZ) (Pseudomonas aeruginosa [29]): inactive; diameter of the inhibition zone (DIZ) (Aspergillus fumigatus): inactive; zone of inhibition at 1000 µg/disc (Bacillus cereus): 11 mm |
